The term MIC80 denotes the lowest concentration that inhibits either 80% of growth or 80% of the strains tested, depending on the study.

Values after ≈ are worked out from the molar mass of the structure shown. Active and inactive are the calls of the source. The calls are words filed in the database; no cut-off is given here.

The test system of test [1] is Candida albicans. Description: Antifungal activity against Candida albicans SN152 assessed as reduction in drug tolerance by measuring zone of inhibition at 25 ug incubated for 24 to 48 hrs by disk diffusion assay. The test is classed as functional, organism-based. Particulars: dose 25.0 µg, time 24-48 hrs. The procedure, abridged:
(§1)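 Plated onto casitone agar from 24 h, 30 °C YPAD-agar colonies suspended in PBS. Inoculum OD600 0.02 for C. albicans SN152, 0.025 for C. parapsilosis ATCC 22019 and C. tropicalis 660. Central 6-mm disk holding 25 µg drug. Plates incubated at 30 °C and imaged at 24 h (inhibition zone) and 48 h (tolerant colonies within the zone).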
On the technique in general: Agar diffusion results depend on both activity and mobility in agar.

Test [2] relates to Candida parapsilosis. In words: Antifungal activity against Candida parapsilosis ATCC 22019 assessed as reduction in drug tolerance by measuring zone of inhibition at 25 ug incubated for 24 to 48 hrs by disk diffusion assay. The test is classed as functional, organism-based. As to conditions: dose 25.0 µg, time 24-48 hrs. The procedure, abridged: as §1
In the next test the test system is Candida tropicalis. Description: Antifungal activity against Candida tropicalis 660 assessed as reduction in drug tolerance by measuring zone of inhibition at 25 ug incubated for 24 to 48 hrs by disk diffusion assay. The test is classed as functional, organism-based. Particulars: dose 25.0 µg, time 24-48 hrs. Summed up: as §1
Test [3] concerns Candida albicans. Description: Antifungal activity against Candida albicans SN152 harbouring erg3delta delta/erg11delta delta assessed as […] fungal growth inhibition at 64 ug/mL measured every 40 mins for 48 hrs by double dilution method. Format: functional, organism-based. As to conditions: dose 64.0 µg/ml. Summed up: (§2)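 erg3ΔΔ/erg11ΔΔ C. albicans taken from 24 h, 30 °C YPAD-agar colonies, brought to 1×10^-3 OD600 in PBS, then diluted 1:100 in YPAD. Serial twofold drug dilutions from 64 to 1 µg/mL in YPAD. OD600 read every 40 min over 48 h at 30 °C against no-drug and medium-blank controls. Triplicate wells, two independent experiments.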

Test [4] deals with Candida parapsilosis. In words: Antifungal activity against Candida parapsilosis ATCC 22019 assessed as fungal growth inhibition incubated for 24 hrs by CLSI based broth double-dilution assay. The test is classed as functional. Particulars: Lodderomyces parapsilosis. The procedure, abridged:
(§3)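 CLSI M27-A3 broth microdilution with modifications in YPAD. Cells from 24 h, 30 °C YPAD-agar colonies brought to 1×10^-3 OD600 in PBS, then diluted 1:100. Twofold dilutions from 64 to 0.003 µg/mL. After 24 h at 30 °C, MIC80 taken as the lowest concentration giving ≥80% OD600 reduction versus no-drug wells. Triplicate wells, two independent experiments.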

The test system of test [5] is Candida albicans. In words: Antifungal activity against Candida albicans SN152 harbouring erg3delta delta/erg11delta delta assessed as […] fungal growth inhibition at 1 to 64 ug/mL measured every 40 mins for 48 hrs by double dilution method. Format: functional, organism-based. Particulars: dose 1-64 µg/ml. The procedure, abridged: as §2
In test [6] the test system is Candida albicans. In words: Antifungal activity against Candida albicans SN152 harbouring erg3delta delta/erg11delta delta assessed as […] fungal growth inhibition measured every 40 mins for 48 hrs by double dilution method. Format: functional, organism-based. As to conditions: dose 1-64 µg/ml. Summed up:
as §2

The test system of test [7] is Candida albicans. Description: Antifungal activity against Candida albicans SN152 harbouring erg3delta delta/erg11delta delta assessed as fungal growth inhibition incubated for 24 hrs by CLSI based broth double-dilution assay. Format: functional. Summed up:
as §3

The test system of test [8] is Candida albicans. Description: Antifungal activity against Candida albicans SN152 assessed as fungal growth inhibition incubated for 24 hrs by CLSI based broth double-dilution assay. The test is classed as functional. Summed up: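 Broth double-dilution per CLSI M27-A3 (minor modifications); colonies from YPAD agar (24 h, 30 °C) suspended in PBS to 1 × 10^-3 OD600 then diluted 1:100 into YPAD; serial twofold dilutions 64–0.003 μg/mL in YPAD; 24 h at 30 °C; OD600 read; MIC80 = lowest concentration reducing OD600 ≥80% versus no-drug wells; triplicate, two independent experiments.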

As for `C[C@@H](c1ncncc1F)[C@](O)(Cn1cncn1)c1ccc(F)cc1F` [VORICONAZOLE], the result in the test on Candida albicans [1] and in the test on Candida parapsilosis [2] was inactive. For the same compound, the result in the test with Candida tropicalis and in the test with Candida albicans [3] was Active. For the same compound, in the test with Candida parapsilosis [4], the MIC80 was 0.015 µg/mL (≈ 0.0429 µM).
Turning to `OC(Cn1cncn1)(Cn1cncn1)c1ccc(F)cc1F`, the outcome in the test with Candida albicans [1], with Candida parapsilosis [2] and with Candida albicans [5] was inactive. Further, the result with Candida tropicalis was Active.
Turning to `CC(C)Cc1ccc([C@H](C)C(=O)NC[C@](O)(Cn2cncn2)c2ccc(F)cc2F)cc1`, the outcome with Candida albicans [1], in the test on Candida parapsilosis [2] and with Candida tropicalis was Active. Further, the Activity entry in the test on Candida albicans [6] was “Dose-Dependent Effect”. Besides, the MIC80 is 64 µg/mL (≈ 145 µM) in the test on Candida albicans [7] and 3 ng/mL (≈ 0.00678 µM) in the test with Candida albicans [8].
Regarding `CC(C(=O)O)c1ccc(-c2ccccc2)c(F)c1` (centres undefined), the Activity entry in the test with Candida albicans [6] was “Dose-Dependent Effect”.
Same read-out and setting: then `CC(C)Cc1ccc(C(C)C(=O)O)cc1` (centres undefined), with “Dose-Dependent Effect”.
Take `C[C@H](C(=O)NC[C@](O)(Cn1cncn1)c1ccc(F)cc1F)c1ccc(-c2ccccc2)c(F)c1`: the outcome in the test on Candida albicans [1], in the test on Candida parapsilosis [2] and in the test with Candida tropicalis was Active. For the same compound, the Activity result with Candida albicans [6] is “Dose-Dependent Effect”. The MIC80 with Candida parapsilosis [4] amounted to 0.5 µg/mL (≈ 1.04 µM); in the test on Candida albicans [7] it was 64 µg/mL (≈ 133 µM); with Candida albicans [8], 7 ng/mL (≈ 0.0146 µM).

For the origin of these results see ChEMBL document CHEMBL5042534, “Fluconazole-COX Inhibitor Hybrids: A Dual-Acting Class of Antifungal Azoles” (2022).
